Laboratory results reported in ChEMBL document CHEMBL5303300, “EUbOPEN Chemogenomics Library - Multiplex” (2023).
Values joined by “and” are separate entries in the source; they are usually repeats but may differ in a detail not shown here. Equal values may be shown once.

Key:
Type in all cases: toxicity, cell-based
[1] = system: U2OS; experiment: Multiplex assay against U2OS; settings: human, number of replicates 2
Outline: (§1)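 On a CQ1 microscope at 37°C and 5% CO2, live cells were imaged after compound addition. They had been stained at seeding with Hoechst33342, BioTracker Green Microtubule Cytoskeleton Dye, MitoTracker Red and Annexin V Alexa Fluor 680. CellPathfinder machine-learning gating assigned cells to Hoechst high-intensity objects or normal cells, normal cells to healthy, pyknosed or fragmented nuclei, and pyknosed cells to mitotic or apoptotic. Tubulin, mitochondrial-mass and membrane-permeability phenotypes are per cents of healthy-nucleus cells.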

[2] = system: Fibroblast; experiment: Multiplex assay against human fibroblast; settings: number of replicates 2; outline: as §1
[3] = system: HEK-293T; experiment: Multiplex assay against HEK293T; settings: human, number of replicates 2; outline: as §1
[4] = 12 h, 1 µM, compound concentration 1 uM
[5] = 12 h, 10 µM, compound concentration 10 uM
[6] = 24 h, 1 µM, compound concentration 1 uM
[7] = 24 h, 10 µM, compound concentration 10 uM
[8] = 48 h, 1 µM, compound concentration 1 uM
[9] = 48 h, 10 µM, compound concentration 10 uM

## Br.Oc1cc2c(cc1O)C(c1ccccc1)CNCC2 (stereo not drawn)
[1]; [4]
  Population Fragmented Nuclei (%): 14% and 5%
  Population Healthy Nuclei (%): 80% and 82%
  Population Hoechst High Intensity Objects (%): 0%
  Population Membrane Permeable-Phenotype (%): 2% and 1%
  Population Mitochondria Different-Phenotype (%): 0%
  Population Mitotic Cells (%): 100% and 50%
  Population Normal (%): 100%
  Population Pyknosed Nuclei (%): 6% and 11%
  Population Tubulin-Different-Phenotype (%): 67% and 89%
[1]; [5]
  Population Apoptotic (%): 57% and 30%
  Population Healthy Nuclei (%): 33% and 85%
  Population Hoechst High Intensity Objects (%): 0%
  Population Membrane Permeable-Phenotype (%): 0% and 1%
  Population Mitochondria Different-Phenotype (%): 0% and 1%
  Population Mitotic Cells (%): 42% and 69%
  Population Normal (%): 100%
  Population Tubulin-Different-Phenotype (%): 50% and 75%
[1]; [6]
  Population Apoptotic (%): 50% and 61%
  Population Fragmented Nuclei (%): 8% and 5%
  Population Healthy Nuclei (%): 83% and 82%
  Population Hoechst High Intensity Objects (%): 2% and 0%
  Population Membrane Permeable-Phenotype (%): 2% and 0%
  Population Mitochondria Different-Phenotype (%): 2% and 0%
  Population Mitotic Cells (%): 50% and 38%
  Population Normal (%): 97% and 100%
  Population Pyknosed Nuclei (%): 8% and 11%
  Population Tubulin-Different-Phenotype (%): 67% and 91%
[1]; [7]
  Population Apoptotic (%): 50% and 44%
  Population Healthy Nuclei (%): 58% and 88%
  Population Hoechst High Intensity Objects (%): 0%
  Population Membrane Permeable-Phenotype (%): 10% and 0%
  Population Mitochondria Different-Phenotype (%): 10% and 0%
  Population Mitotic Cells (%): 50% and 55%
  Population Normal (%): 100%
  Population Pyknosed Nuclei (%): 23% and 8%
  Population Tubulin-Different-Phenotype (%): 80% and 83%
[1]; [8]
  Population Apoptotic (%): 37% and 53%
  Population Fragmented Nuclei (%): 13% and 3%
  Population Healthy Nuclei (%): 78% and 89%
  Population Hoechst High Intensity Objects (%): 0%
  Population Membrane Permeable-Phenotype (%): 5% and 0%
  Population Mitochondria Different-Phenotype (%): 2% and 0%
  Population Mitotic Cells (%): 62% and 46%
  Population Normal (%): 100% and 99%
  Population Pyknosed Nuclei (%): 8% and 7%
  Population Tubulin-Different-Phenotype (%): 64% and 99%
[1]; [9]
  Population Apoptotic (%): 44% and 64%
  Population Healthy Nuclei (%): 54% and 90%
  Population Hoechst High Intensity Objects (%): 0%
  Population Membrane Permeable-Phenotype (%): 10% and 0%
  Population Mitochondria Different-Phenotype (%): 10% and 0%
  Population Mitotic Cells (%): 55% and 35%
  Population Normal (%): 100%
  Population Tubulin-Different-Phenotype (%): 84% and 93%
[2]; [4]
  Population Apoptotic (%): 86% and 44%
  Population Fragmented Nuclei (%): 18% and 16%
  Population Healthy Nuclei (%): 73%
  Population Hoechst High Intensity Objects (%): 0%
  Population Membrane Permeable-Phenotype (%): 5% and 4%
  Population Mitochondria Different-Phenotype (%): 0% and 1%
  Population Normal (%): 100% and 99%
  Population Pyknosed Nuclei (%): 8% and 10%
  Population Tubulin-Different-Phenotype (%): 7% and 6%
  Total Cell Count: 185 and 180
[2]; [5]
  Population Apoptotic (%): 76% and 66%
  Population Fragmented Nuclei (%): 13% and 12%
  Population Healthy Nuclei (%): 76% and 79%
  Population Hoechst High Intensity Objects (%): 0%
  Population Membrane Permeable-Phenotype (%): 2%
  Population Mitochondria Different-Phenotype (%): 0% and 4%
  Population Mitotic Cells (%): 23% and 33%
  Population Normal (%): 100%
  Population Pyknosed Nuclei (%): 9% and 8%
  Population Tubulin-Different-Phenotype (%): 15% and 11%
  Total Cell Count: 132 and 172
[2]; [6]
  Population Apoptotic (%): 31% and 66%
  Population Fragmented Nuclei (%): 18% and 16%
  Population Healthy Nuclei (%): 69% and 76%
  Population Hoechst High Intensity Objects (%): 0%
  Population Membrane Permeable-Phenotype (%): 6% and 4%
  Population Mitochondria Different-Phenotype (%): 0%
  Population Mitotic Cells (%): 68% and 33%
  Population Normal (%): 100%
  Population Pyknosed Nuclei (%): 11% and 6%
  Population Tubulin-Different-Phenotype (%): 6% and 2%
  Total Cell Count: 187 and 183
[2]; [7]
  Population Apoptotic (%): 80% and 50%
  Population Fragmented Nuclei (%): 12% and 13%
  Population Healthy Nuclei (%): 84% and 79%
  Population Hoechst High Intensity Objects (%): 0%
  Population Membrane Permeable-Phenotype (%): 1%
  Population Mitochondria Different-Phenotype (%): 0% and 1%
  Population Mitotic Cells (%): 20% and 50%
  Population Normal (%): 100%
  Population Pyknosed Nuclei (%): 3% and 7%
  Population Tubulin-Different-Phenotype (%): 9% and 13%
  Total Cell Count: 140 and 169
[2]; [8]
  Population Apoptotic (%): 90% and 54%
  Population Fragmented Nuclei (%): 18% and 14%
  Population Healthy Nuclei (%): 75% and 79%
  Population Hoechst High Intensity Objects (%): 0%
  Population Membrane Permeable-Phenotype (%): 2%
  Population Mitochondria Different-Phenotype (%): 0%
  Population Normal (%): 100%
  Population Pyknosed Nuclei (%): 5%
  Population Tubulin-Different-Phenotype (%): 4% and 3%
  Total Cell Count: 175 and 194
[2]; [9]
  Population Apoptotic (%): 25% and 42%
  Population Fragmented Nuclei (%): 19% and 17%
  Population Healthy Nuclei (%): 77% and 78%
  Population Hoechst High Intensity Objects (%): 0%
  Population Membrane Permeable-Phenotype (%): 0% and 1%
  Population Mitochondria Different-Phenotype (%): 0%
  Population Mitotic Cells (%): 75% and 57%
  Population Normal (%): 100%
  Population Pyknosed Nuclei (%): 2% and 3%
  Population Tubulin-Different-Phenotype (%): 10% and 9%
  Total Cell Count: 163 and 182
[3]; [4]
  Population Apoptotic (%): 30% and 41%
  Population Fragmented Nuclei (%): 5% and 3%
  Population Healthy Nuclei (%): 85%
  Population Hoechst High Intensity Objects (%): 6% and 4%
  Population Membrane Permeable-Phenotype (%): 4% and 2%
  Population Mitochondria Different-Phenotype (%): 9% and 10%
  Population Mitotic Cells (%): 69% and 58%
  Population Normal (%): 93% and 95%
  Population Pyknosed Nuclei (%): 9% and 10%
  Population Tubulin-Different-Phenotype (%): 45% and 42%
  Total Cell Count: 950 and 793
[3]; [5]
  Population Apoptotic (%): 36% and 47%
  Population Fragmented Nuclei (%): 4% and 3%
  Population Healthy Nuclei (%): 86% and 88%
  Population Hoechst High Intensity Objects (%): 7% and 5%
  Population Membrane Permeable-Phenotype (%): 2% and 0%
  Population Mitochondria Different-Phenotype (%): 12% and 21%
  Population Mitotic Cells (%): 63% and 52%
  Population Normal (%): 92% and 94%
  Population Pyknosed Nuclei (%): 8%
  Population Tubulin-Different-Phenotype (%): 51% and 55%
  Total Cell Count: 631 and 499
[3]; [6]
  Population Apoptotic (%): 20% and 36%
  Population Fragmented Nuclei (%): 6% and 5%
  Population Healthy Nuclei (%): 89%
  Population Hoechst High Intensity Objects (%): 8% and 9%
  Population Membrane Permeable-Phenotype (%): 3% and 2%
  Population Mitochondria Different-Phenotype (%): 3%
  Population Mitotic Cells (%): 80% and 63%
  Population Normal (%): 91% and 90%
  Population Pyknosed Nuclei (%): 4% and 5%
  Population Tubulin-Different-Phenotype (%): 27% and 29%
  Total Cell Count: 1693 and 1195
[3]; [7]
  Population Apoptotic (%): 29% and 50%
  Population Fragmented Nuclei (%): 9% and 7%
  Population Healthy Nuclei (%): 86% and 88%
  Population Hoechst High Intensity Objects (%): 9% and 6%
  Population Membrane Permeable-Phenotype (%): 4% and 2%
  Population Mitochondria Different-Phenotype (%): 3% and 12%
  Population Mitotic Cells (%): 70% and 50%
  Population Normal (%): 90% and 93%
  Population Pyknosed Nuclei (%): 4%
  Population Tubulin-Different-Phenotype (%): 30% and 40%
  Total Cell Count: 1020 and 788
[3]; [8]
  Population Apoptotic (%): 4% and 10%
  Population Fragmented Nuclei (%): 20% and 11%
  Population Healthy Nuclei (%): 78% and 85%
  Population Hoechst High Intensity Objects (%): 11% and 9%
  Population Membrane Permeable-Phenotype (%): 6% and 5%
  Population Mitochondria Different-Phenotype (%): 0%
  Population Mitotic Cells (%): 95% and 89%
  Population Normal (%): 88% and 90%
  Population Pyknosed Nuclei (%): 1% and 2%
  Population Tubulin-Different-Phenotype (%): 17% and 16%
  Total Cell Count: 4091 and 2858
[3]; [9]
  Population Fragmented Nuclei (%): 23% and 14%
  Population Healthy Nuclei (%): 75% and 82%
  Population Hoechst High Intensity Objects (%): 9%
  Population Membrane Permeable-Phenotype (%): 8% and 5%
  Population Mitochondria Different-Phenotype (%): 0% and 1%
  Population Mitotic Cells (%): 96% and 84%
  Population Normal (%): 90%
  Population Pyknosed Nuclei (%): 1% and 3%
  Population Tubulin-Different-Phenotype (%): 15% and 21%
  Total Cell Count: 2576 and 1623
